Results from ChEMBL document CHEMBL1799977, “Discovery of MK-0952, a selective PDE4 inhibitor for the treatment of long-term memory loss and mild cognitive impairment” (Bioorg Med Chem Lett, 2010).
pIC50: −log10 of the molar value. Calls of active or inactive are those of the source. The calls are words filed in the database; no cut-off is given here.

Experiments:
[1] = Ratio IC50 for PDE4 activity in human whole blood to IC50 for PDE4; assay type: tissue-based
In short: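 Ratio of two IC50s. The numerator is from human whole blood stimulated with LPS, read as inhibition of TNF-α release. The denominator (PDE4QT) is the mean of the IC50s on the PDE4A, B and D catalytic domains. These were expressed as GST constructs in Sf9 cells by baculovirus. Each IC50 is the average of at least two experiments.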

[2] = biological target: 3',5'-cyclic-AMP phosphodiesterase 4A (Homo sapiens, UniProt P27815); test: Inhibition of PDE4A; settings: pooled result: one value given for 3 cell lines, strains, targets or settings
Sequence of 3',5'-cyclic-AMP phosphodiesterase 4A (P27815 whole entry, the tested form may be a part): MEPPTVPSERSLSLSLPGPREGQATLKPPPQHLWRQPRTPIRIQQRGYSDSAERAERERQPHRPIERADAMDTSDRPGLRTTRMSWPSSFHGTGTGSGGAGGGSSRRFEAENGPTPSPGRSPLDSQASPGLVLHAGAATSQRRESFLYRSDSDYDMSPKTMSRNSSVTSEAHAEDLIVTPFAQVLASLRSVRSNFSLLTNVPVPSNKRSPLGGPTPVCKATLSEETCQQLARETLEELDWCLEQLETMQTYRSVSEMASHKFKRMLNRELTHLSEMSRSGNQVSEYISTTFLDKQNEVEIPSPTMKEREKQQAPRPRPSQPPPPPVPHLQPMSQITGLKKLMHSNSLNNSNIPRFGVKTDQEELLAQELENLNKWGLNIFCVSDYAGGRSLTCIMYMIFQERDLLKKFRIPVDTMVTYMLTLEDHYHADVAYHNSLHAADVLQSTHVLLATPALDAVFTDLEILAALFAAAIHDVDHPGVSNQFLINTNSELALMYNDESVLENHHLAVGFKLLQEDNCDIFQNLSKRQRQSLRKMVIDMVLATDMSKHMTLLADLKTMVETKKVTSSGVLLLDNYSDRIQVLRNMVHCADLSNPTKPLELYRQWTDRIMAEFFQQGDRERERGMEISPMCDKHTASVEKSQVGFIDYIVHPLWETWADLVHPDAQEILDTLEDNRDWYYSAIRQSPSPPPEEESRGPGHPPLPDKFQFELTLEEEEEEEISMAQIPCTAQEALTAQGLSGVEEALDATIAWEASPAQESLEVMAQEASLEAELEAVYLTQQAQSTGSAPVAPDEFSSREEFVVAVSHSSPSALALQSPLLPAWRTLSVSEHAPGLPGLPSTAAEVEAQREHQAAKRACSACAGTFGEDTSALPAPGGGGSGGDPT
In short: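 Catalytic domains of PDE4A, B and D expressed as GST constructs in SF9 cells (baculovirus). IC50s are averages of at least two experiments.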

Phosphodiesterase 4 = Phosphodiesterase 4 (Homo sapiens, UniProt P27815+Q08499+Q07343+Q08493); test: Inhibition of PDE4 activity in human whole blood assessed as inhibition of LPS-induced TNF-alpha release
Rattus norvegicus [3] = test: Cognitive enhancing effect in Lister rat assessed as recognition of novel object at 0.01 mg/kg, po pretreated 90 mins before sample phase by novel object recognition test; assay type: functional, organism-based; parameters: dose 0.01 mg/kg
In short: (§1)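 Novel object recognition in rats. Oral dosing in 0.5% methocel 90 min before the sample trial, which ended at 25 s of exploration or 3 min. Choice trial followed with a familiar and a novel object. d2 score = (novel − familiar)/total exploration. n = 21–24; Newman–Keuls test.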

Rattus norvegicus [4] = test: Cognitive enhancing effect in Lister rat assessed as recognition of novel object at 0.1 mg/kg, po pretreated 90 mins before sample phase by novel object recognition test; assay type: functional, organism-based; parameters: dose 0.1 mg/kg; in short: as §1
[5] = (§2) Oral bioavailability in Sprague-Dawley rat at 10 mg/kg; assay type: ADME, organism-based; settings: Sprague-Dawley, in vivo
[6] = (§3) Half life in Sprague-Dawley rat at 10 mg/kg, po and 5 mg/kg, iv; assay type: ADME, organism-based; settings: Sprague-Dawley, in vivo
Rattus norvegicus [7] = test: as §2; assay type: ADME, organism-based; settings: in vivo
Rattus norvegicus [8] = test: as §3; assay type: ADME, organism-based; settings: in vivo
[9] = Drug level in rat plasma at 0.1 mg/kg, po measured 90 mins post dose; assay type: ADME, organism-based; parameters: dose 0.1 mg/kg, route oral
[10] = Drug level in rat brain at 0.1 mg/kg, po measured 90 mins post dose; assay type: ADME, organism-based; parameters: dose 0.1 mg/kg, route oral; settings: read-out: Drug uptake
[11] = Drug level in rat plasma at 0.5 mg/kg, po measured 90 mins post dose; assay type: ADME, organism-based; parameters: dose 0.5 mg/kg, route oral
[12] = Drug level in rat brain at 0.5 mg/kg, po measured 90 mins post dose; assay type: ADME, organism-based; parameters: dose 0.5 mg/kg, route oral; settings: read-out: Drug uptake
[13] = Drug level in rat plasma at 1 mg/kg, po measured 90 mins post dose; assay type: ADME, organism-based; parameters: dose 1 mg/kg, route oral
[14] = Drug level in rat brain at 1 mg/kg, po measured 90 mins post dose; assay type: ADME, organism-based; parameters: dose 1 mg/kg, route oral; settings: read-out: Drug uptake
[15] = Drug level in rat plasma at 5 mg/kg, po measured 90 mins post dose; assay type: ADME, organism-based; parameters: dose 5 mg/kg, route oral
[16] = Drug level in rat brain at 5 mg/kg, po measured 90 mins post dose; assay type: ADME, organism-based; parameters: dose 5 mg/kg, route oral; settings: read-out: Drug uptake
[17] = Drug level in rat plasma at 10 mg/kg, po measured 90 mins post dose; assay type: ADME, organism-based; parameters: dose 10 mg/kg, route oral
[18] = Drug level in rat brain at 10 mg/kg, po measured 90 mins post dose; assay type: ADME, organism-based; parameters: dose 10 mg/kg, route oral; settings: read-out: Drug uptake

Row | SMILES | Ratio IC50 [1] | pIC50 [2] | IC50 (Phosphodiesterase 4) [nM] | bioavailability [5] [%] | half-life [6] [h] | also measured
1 | CC(C)(C)NC(=O)c1cn(-c2cccc(-c3ccc(C4CC4C(=O)O)cc3)c2)c2ncccc2c1=O (racemic) | > 1140 | 7.49 | > 40000 |  |  | 
2 | O=C(NC1CC1)c1cn(-c2cccc(-c3ccc([C@@H]4C[C@H]4C(=O)O)c(F)c3)c2)c2ncccc2c1=O | 1040 |  |  |  |  | Activity (Rattus norvegicus [3]): Active; Activity (Rattus norvegicus [4]): Active
3 | O=C(NC1CC1)c1cn(-c2cccc(-c3cccc(C4CC4C(=O)O)c3)c2)c2ncccc2c1=O (racemic) | 203 | 9.27 | 110 | 100 | 1 | 
4 | O=C(NC1CC1)c1cn(-c2cccc(-c3ccc([C@H]4C[C@@H]4C(=O)O)c(F)c3)c2)c2ncccc2c1=O | 330 | 9.34 | 150 |  |  | 
5 | CC(C)(c1cc(-c2cccc(-c3ccc(C4CC4C(=O)O)cc3)c2)c2ncccc2c1)S(C)(=O)=O (single isomer, unassigned; enantiomer A) |  | 9.27 | 1400 |  |  | 
6 | O=C(NC1CC1)c1cn(-c2cccc(-c3ccc(C4CC4C(=O)O)cc3)c2)c2ncccc2c1=O (racemic) [listing 1 of 2 here] |  | 9.24 | 300 |  |  | F (Rattus norvegicus [7]): 78%; t1/2 (Rattus norvegicus [8]): 1.7 h
7 | O=C(NC1CCC1)c1cn(-c2cccc(-c3ccc(C4CC4C(=O)O)cc3)c2)c2ncccc2c1=O (racemic) | 432 | 9.28 | 220 | 20 | 2.4 | 
8 | O=C(NC1CC1)c1cn(-c2cccc(-c3ccc(C4CC4C(=O)O)cc3)c2)c2ncccc2c1=O (cis isomer) [listing 1 of 2 here] | 100 |  |  |  |  | 
9 | O=C(NC1CC1)c1cn(-c2cccc(-c3ccc([C@@H]4C[C@H]4C(=O)[O-])c(F)c3)c2)c2ncccc2c1=O.[Na+] |  |  |  |  |  | concentration at 1.5 h [9]: 590 nM; concentration at 1.5 h [10]: 12 nM; concentration at 1.5 h [11]: 1340 nM; concentration at 1.5 h [12]: 47 nM; concentration at 1.5 h [13]: 3410 nM; concentration at 1.5 h [14]: 110 nM; concentration at 1.5 h [15]: 8190 nM; concentration at 1.5 h [16]: 290 nM; concentration at 1.5 h [17]: 18800 nM; concentration at 1.5 h [18]: 590 nM
10 | CC(C)(CC(=O)O)c1ccc(-c2cccc(-n3cc(C(=O)NC4CC4)c(=O)c4cccnc43)c2)cc1 | 88 | 9.07 | 75 | 62 | 5.1 | 
11 | O=C(NC1(O)CC1)c1cn(-c2cccc(-c3ccc(C4CC4C(=O)O)cc3)c2)c2ncccc2c1=O (racemic) | 376 | 7.77 | 6400 |  |  | 
12 | O=C(NC1CC1)c1cn(-c2cccc(-c3ccc(C4CC4C(=O)O)cc3)c2)c2ncccc2c1=O (cis isomer) [listing 2 of 2 here] |  | 8.80 | 160 |  |  | F (Rattus norvegicus [7]): 30%; t1/2 (Rattus norvegicus [8]): 3.9 h
13 | O=C(NC1CC1)c1cn(-c2cccc(-c3ccccc3C3CC3C(=O)O)c2)c2ncccc2c1=O (racemic) | 282 | 8.34 | 1300 | 35 | 4.7 | 
14 | CC1(NC(=O)c2cn(-c3cccc(-c4ccc(C5CC5C(=O)O)cc4)c3)c3ncccc3c2=O)CC1 (racemic) | 482 | 9.24 | 280 | 58 | 4.1 | 
15 | O=C(NC1CC1)c1cn(-c2cccc(-c3ccc(C4CC4c4nnn[nH]4)cc3)c2)c2ncccc2c1=O (racemic) | > 9090 | 9.26 | > 5000 | 5 | 2.4 | 
16 | O=C(NC1CC1)c1cn(-c2cccc(-c3ccc(C4CC4C(=O)O)cc3)c2)c2ncccc2c1=O (racemic) [listing 2 of 2 here] | 526 |  |  |  |  | 
17 | O=C(NCC1CC1)c1cn(-c2cccc(-c3ccc(C4CC4C(=O)O)cc3)c2)c2ncccc2c1=O (racemic) | 571 | 9.46 | 200 |  |  | 
18 | O=C(NC1CC1)c1cn(-c2cccc(-c3ccc([C@H]4C[C@@H]4C(=O)O)cc3)c2)c2ncccc2c1=O | 350 | 9.18 | 230 |  |  | 
19 | CC(C)(c1cc(-c2cccc(-c3ccc(C4CC4C(=O)O)cc3)c2)c2ncccc2c1)S(C)(=O)=O (single isomer, unassigned; enantiomer B) |  | 9.49 | 600 |  |  | 
20 | O=C(NCC(F)(F)F)c1cn(-c2cccc(-c3ccc(C4CC4C(=O)O)cc3)c2)c2ncccc2c1=O (racemic) | 1080 | 9.29 | 510 | 25 | 3.2 | 
21 | O=C(NC1CC1)c1cn(-c2cccc(-c3ccc([C@@H]4C[C@H]4C(=O)O)cc3)c2)c2ncccc2c1=O | 1000 | 9.00 | 1000 |  |  | 
22 | CC(C)(Cc1ccc(-c2cccc(-n3cc(C(=O)NC4CC4)c(=O)c4cccnc43)c2)cc1)C(=O)O | 693 | 9.06 | 610 | 30 | 6.1 | 
